Measured values taken from ChEMBL document CHEMBL4024803, “New Steroidal 4-Aminoquinolines Antagonize Botulinum Neurotoxin Serotype A in Mouse Embryonic Stem Cell Derived Motor Neurons in Postintoxication Model” (J Med Chem, 2018).
pIC50: −log10 of the molar value.

Columns and labels:
[1] = target: Botulinum neurotoxin type A (Clostridium botulinum) (UniProt P0DPI0); assay: Inhibition of Clostridium botulinum BoNT/A light chain at 20 uM using P39 as substrate preincubated for 10 mins followed by substrate addition measured after 10 mins by HPLC method relative to control
Outline: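 Purified BoNT/A light chain (20 nM) with 0.2 mg/mL BSA in 50 mM HEPES pH 7.4, preincubated with compound for 10 min at room temperature. Cleavage fragments were separated by reversed-phase HPLC (214/280 nm). Percent inhibition was taken from fragment peak areas with vs without compound. Mean of three experiments.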

[2] = target: Botulinum neurotoxin type A (Clostridium botulinum) (UniProt P0DPI0); assay: (§1) Inhibition of Clostridium botulinum BoNT/A light chain using P39 as substrate preincubated for 10 mins followed by substrate addition measured after 10 mins by HPLC method
[3] = target: T1, Botulinum neurotoxin type A (Clostridium botulinum, UniProt P0DPI0); assay: as §1
[4] = target: Botulinum neurotoxin type A (Clostridium botulinum) (UniProt P0DPI0); assay: Inhibition of Clostridium botulinum BoNT/A holotoxin-mediated SNAP-25 cleavage in mouse HBG3 cell-derived motor neurons assessed as full length of SNAP-25 at 10 uM preincubated for 30 mins followed by intoxication measured after 4 hrs by Western blot method relative to control; parameters: scale not given: the % may be the effect or the level left
[5] = target: Botulinum neurotoxin type A (Clostridium botulinum) (UniProt P0DPI0); assay: Inhibition of Clostridium botulinum BoNT/A holotoxin-mediated SNAP-25 cleavage in mouse HBG3 cell-derived motor neurons assessed as full length of SNAP-25 at 20 uM preincubated for 30 mins followed by intoxication measured after 4 hrs by Western blot method relative to control; parameters: scale not given: the % may be the effect or the level left
[6] = target: Botulinum neurotoxin type A (Clostridium botulinum) (UniProt P0DPI0); assay: (§2) Inhibition of Clostridium botulinum BoNT/A holotoxin-mediated SNAP-25 cleavage in mouse HBG3 cell-derived motor neurons preincubated for 30 mins followed by intoxication measured after 4 hrs by Western blot method
[7] = target: T1, Botulinum neurotoxin type A; assay: as §2
[8] = target: Botulinum neurotoxin type A (Clostridium botulinum) (UniProt P0DPI0); assay: Inhibition of Clostridium botulinum BoNT/A holotoxin-mediated SNAP-25 cleavage in mouse HBG3 cell-derived motor neurons assessed as full length of SNAP-25 at 20 uM treated at 30 mins post intoxication by Western blot method relative to control; parameters: scale not given: the % may be the effect or the level left
[9] = target: Botulinum neurotoxin type A (Clostridium botulinum) (UniProt P0DPI0); assay: Inhibition of Clostridium botulinum BoNT/A holotoxin-mediated SNAP-25 cleavage in mouse HBG3 cell-derived motor neurons assessed as full length of SNAP-25 at 20 uM treated at 60 mins post intoxication by Western blot method relative to control; parameters: scale not given: the % may be the effect or the level left
[10] = Distribution co-efficient, log D of the compound at pH 10 by reversed-phase thin-layer chromatographic method; format: physicochemical; details: buffer
Outline: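 Reversed-phase thin-layer chromatography at pH 10, mobile phase acetone/NH3/H2O (85/5/10).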

[11] = target: Botulinum neurotoxin type A (Clostridium botulinum) (UniProt P0DPI0); assay: Inhibition of Clostridium botulinum BoNT/A holotoxin-mediated SNAP-25 cleavage in mouse HBG3 cell-derived motor neurons assessed as full length of SNAP-25 at 8 uM preincubated for 30 mins followed by intoxication measured after 4 hrs by Western blot method relative to control; parameters: scale not given: the % may be the effect or the level left
[12] = target: Botulinum neurotoxin type A (Clostridium botulinum) (UniProt P0DPI0); assay: Inhibition of Clostridium botulinum BoNT/A holotoxin-mediated SNAP-25 cleavage in mouse HBG3 cell-derived motor neurons assessed as full length of SNAP-25 at 16 uM preincubated for 30 mins followed by intoxication measured after 4 hrs by Western blot method relative to control; parameters: scale not given: the % may be the effect or the level left
[13] = target: Botulinum neurotoxin type A (Clostridium botulinum) (UniProt P0DPI0); assay: Inhibition of Clostridium botulinum BoNT/A holotoxin-mediated SNAP-25 cleavage in mouse HBG3 cell-derived motor neurons assessed as full length of SNAP-25 at 16 uM treated at 30 mins post intoxication by Western blot method relative to control; parameters: scale not given: the % may be the effect or the level left
[14] = target: Botulinum neurotoxin type A (Clostridium botulinum) (UniProt P0DPI0); assay: Inhibition of Clostridium botulinum BoNT/A holotoxin-mediated SNAP-25 cleavage in mouse HBG3 cell-derived motor neurons assessed as full length of SNAP-25 at 64 uM treated at 30 mins post intoxication by Western blot method relative to control; parameters: scale not given: the % may be the effect or the level left
[15] = Distribution co-efficient, log D of the compound at pH 1 by reversed-phase thin-layer chromatographic method; format: physicochemical; details: buffer
Outline: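 Reversed-phase thin-layer chromatography at pH 1, mobile phase MeOH/HCl (70/30).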

Mus musculus [16] = assay: In vivo inhibition of Clostridium botulinum BoNT/A in CD1 mouse assessed as mouse survival at 1 mg/kg, ip administered 3 hrs post intoxication measured over 24 hrs relative to control; format: functional
Mus musculus [17] = assay: Toxicity in mouse assessed as effect on survival at 160 mg/kg, po administered for 3 days measured after 30 days; format: organism-based; details: in vivo, 720 h
Outline: (§3)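 Groups of five healthy mice were dosed per os for three consecutive days, suspended in 0.5% hydroxyethylcellulose–0.1% Tween 80. Behaviour and appearance were monitored twice daily for 30 days, with survival assessed at 30 days. Non-toxic was defined as all 5 surviving with normal appearance and behaviour.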

Mus musculus [18] = assay: Toxicity in mouse assessed as effect on appearance at 160 mg/kg, po administered for 3 days measured 2 times a day for 30 days; format: organism-based; details: in vivo, 720 h; outline: as §3
Mus musculus [19] = assay: Toxicity in mouse assessed as effect on behavior at 160 mg/kg, po administered for 3 days measured 2 times a day for 30 days; format: organism-based; details: in vivo, 720 h; outline: as §3

SMILES | inhibition [1] [%] | inhibition [2] | pIC50 [3] | Activity [4] [%] | Activity [5] [%] | inhibition [6] | pIC50 [7] | Activity [8] [%] | Activity [9] [%] | chromatographic logD [10] | Activity [11] [%] | Activity [12] [%] | Activity [13] [%] | Activity [14] [%] | chromatographic logD [15] | survival at 1 mg/kg (Mus musculus [16]) [%] | Activity (Mus musculus [17]) | Activity (Mus musculus [18]) | Activity (Mus musculus [19])
CC(CCN(C)CC12CC3CC(CC(C3)C1)C2)Nc1ccnc2cc(Cl)ccc12 (stereo not drawn) | 67 | Dose-dependent effect | 4.93 | 63 | 72 | Dose-dependent effect | > 5.00 | 15 | 16 | 3.47 | – | – | – | – | – | – | – | – | –
C[C@H](CCCNCCCCNc1ccnc2cc(Cl)ccc12)[C@H]1CC[C@H]2[C@@H]3[C@H](O)C[C@@H]4C[C@H](N)CC[C@]4(C)[C@H]3C[C@H](O)[C@]12C | 48 | – | – | 46 | – | Dose-dependent effect | 4.80 to 5.10 | – | – | – | 58 | 58 | 49 | 69 | 2.97 | – | – | – | –
CC(=O)O[C@H]1C[C@H]2[C@@H]([C@H](OC(C)=O)C[C@@H]3C[C@H](N)CC[C@@]32C)[C@@H]2CC[C@H]([C@H](C)CCCNCCCCNc3ccnc4ccccc34)[C@@]12C | 80 | Dose-dependent effect | 5.24 | 28 | 67 | Dose-dependent effect | 4.70 to 5.00 | 48 | 49 | – | – | – | – | – | 2.14 | – | – | – | –
O=C(N/N=C/c1cc(O)c(O)cc1O)c1cc2ccccc2cc1O | – | – | – | – | – | – | – | – | – | – | – | – | – | – | – | 30 | – | – | –
N#Cc1ccc(-c2ccc(-c3ccc(CNCCCCCCCCNc4ccnc5ccccc45)cc3)s2)cc1 | 77 | Dose-dependent effect | 5.17 | 31 | 70 | Dose-dependent effect | 4.70 to 5.00 | 20 | 19 | – | – | – | – | – | 3.42 | – | Non-Toxic | Non-Toxic | Non-Toxic
CC(CCCNc1ccnc2ccccc12)NCc1ccc(-c2csc3ccc(F)cc23)cc1 (stereo not drawn) | 75 | Dose-dependent effect | 5.13 | 58 | 68 | Dose-dependent effect | 4.70 to 5.00 | 16 | 17 | 3.85 | – | – | – | – | – | – | Non-Toxic | Non-Toxic | Non-Toxic
CC(CCCN(C)Cc1ccc(-c2csc3ccc(C#N)cc23)cc1)Nc1ccnc2ccccc12 (stereo not drawn) | 27 | – | – | 59 | 64 | Dose-dependent effect | 4.70 to 5.00 | – | – | 3.42 | – | – | – | – | – | – | – | – | –
CN(CCCCCCCCNc1ccnc2ccccc12)Cc1ccc(-c2ccc(-c3ccc(C#N)cc3)s2)cc1 | 35 | – | – | 54 | 60 | Dose-dependent effect | 5.00 to 5.30 | 34 | 22 | – | – | – | – | – | 3.33 | – | Non-Toxic | Non-Toxic | Non-Toxic
